# Screening results: PubChem BioAssay, several laboratories
# GalR3 antag = antagonists of human GalR3; O60755; 0.44% of 360,000 active; HEK293 GalR3-CNG cAMP membrane potential fluorescence; galR3 body fused to GalR1 C-terminus; inhibition, % at 3 µM;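 active = inhibition above the screen-wide average plus 3 SD, cut at about 13% in these data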;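 note: forskolin and galanin both at EC90 stimulate the cells; cAMP rise reported by CNG channel membrane potential dye signal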
# Target sequence (O60755 1-299 limits assumed): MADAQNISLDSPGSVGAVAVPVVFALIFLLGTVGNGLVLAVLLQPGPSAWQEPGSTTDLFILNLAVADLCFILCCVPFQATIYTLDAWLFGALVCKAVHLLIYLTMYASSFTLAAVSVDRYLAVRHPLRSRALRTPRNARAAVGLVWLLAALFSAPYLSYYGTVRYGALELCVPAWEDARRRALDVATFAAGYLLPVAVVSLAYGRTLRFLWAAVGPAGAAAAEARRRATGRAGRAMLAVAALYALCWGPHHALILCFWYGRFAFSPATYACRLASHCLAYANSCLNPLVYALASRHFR
# Jurkat NFkB inh = lowers PMA/ionomycin-induced NF-kB signal in Jurkat cells | PMA/ionomycin-induced NF-kB luciferase reporter, luminescence | inhibition, % at 4 µM | 0.53% of 330,000 active | AID 435003; in the data active = inhibition above about 50%
# 697 NFkB inh = lowers PMA/ionomycin-induced NF-kB signal in 697 B cells; 697 B-cell NF-kB luciferase reporter, 16 h; inhibition, % at 4 µM; 0.33% of 330,000 active; in the data active = inhibition above about 35%
# NR2E3 ag-1 = agonists of human NR2E3 nuclear receptor; Q9Y5X4; CHO-S Gal4-NCOR/VP16-NR2E3 two-hybrid, luciferase; inhibition of corepressor binding, % at 3.98 µM; 0.35% of 360,000 active; AID 602229;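 active = inhibition above the mean of all tested compounds plus 3 SD, cut at about 70% in these data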;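 note: higher means lower luciferase signal from less NR2E3 corepressor binding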
# NR2E3 ag-2 = agonists of human nuclear receptor NR2E3 | Q9Y5X4 | GST-NR2E3/biotin-RetCOR TR-FRET, 1536-well | inhibition of corepressor binding, % at 4.78 µM | 0.12% of 320,000 active | AID 2300;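 active = percent inhibition above the cutoff of mean plus 3 SD of all tested compounds, set per screening campaign, cut at about 20% in these data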
#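 system = GST-tagged NR2E3 plus biotinylated RetCOR corepressor | input = 1.35 nM GST-NR2E3 | also added = 7 nM biotin-RetCOR | schedule = 5 h incubation at 4 °C | measured by = TR-FRET with europium anti-GST and streptavidin-D2, 340 nm excitation | read-out = percent loss of FRET ratio relative to control wells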
# Gli-Sufu block = Gli-Sufu pathway antagonism; Sufu-KO-LIGHT fibroblasts, Gli luciferase reporter luminescence; inhibition, % at 5 µM; 0.74% of 340,000 active;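 active = inhibition above about 55%, limit read from the data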
# Jurkat NFkB conf = inhibitors of the PMA/ionomycin-induced NF-kB reporter in Jurkat cells, retest; shares compounds with Jurkat NFkB inh; Jurkat NF-kB luciferase, 16 h; inhibition, % at 4 µM; 27% of 2,700 active; AID 435020;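 active = inhibition reaching about 45% at 4 µM in either replicate, limit read from the data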
# Hits are given with their value; n = inactive; x = no result given. This is a sample that favours compounds with a hit; in the whole collection about 1.8% have one here.
SMILES,GalR3 antag,Jurkat NFkB inh,697 NFkB inh,NR2E3 ag-1,NR2E3 ag-2,Gli-Sufu block,Jurkat NFkB conf
C/C=C(\C)C(=O)N[C@@H](c1ccccc1)[C@@H](O)C(=O)O[C@H]1C[C@@]2(O)[C@@H](OC(=O)c3ccccc3)C3[C@](C)(C(=O)[C@H](OC(C)=O)C(=C1C)C2(C)C)[C@H](O)C[C@H]1OC[C@@]31OC(C)=O (some centres not stated),n,72,n,n,n,n,73
O=C(Nc1nccs1)c1c(O)c2c(n(Cc3ccco3)c1=O)CCCC2,n,n,n,n,n,n,x
C[C@]12CCC3C(CCC4=CC(O)CC[C@@]43/C=N/O)C1(O)CCC2C1=CC(=O)OC1 (some centres not stated),15,95,n,n,n,n,79
Cc1ccccc1-n1c(O)c(/C=C2/C(c3ccccc3)=Nc3ccccc32)c(=O)[nH]c1=O,n,53,n,n,n,n,n
CCOC(=O)[C@]12Cc3cc(Cl)ccc3[C@H]1N(C)C(=O)c1ccccc12,n,x,x,n,x,x,x
CC1=CC(=C2C(=O)NC(=S)NC2=O)C=C(C(F)(F)F)N1CCc1ccccc1,x,50,n,x,n,x,n
COc1cc2c(cc1O)[C@@H]1Cc3ccc(OC)c(O)c3CN1CC2,n,58,n,n,n,n,n
CS(=O)(=O)Nc1ccc(Cc2noc(-c3ccc4[nH]cc(CCN)c4c3)n2)cc1,x,n,n,x,n,x,x
CC[C@@H]1C=CC=CC[C@H](C)[C@@H](O)[C@@H](C)C(=O)[C@H](C)[C@@H](O)[C@H](C)C(=O)[C@H](C)[C@@H](O)[C@H](C)C=CC(=O)O[C@H]2[C@@H](C)[C@@H](CC1)O[C@@]1(CC[C@@H](C)[C@@H](C[C@H](C)O)O1)[C@@H]2C,x,53,n,x,n,x,n
COc1ccccc1-n1c(/C=C/c2ccc(O)cc2)nc2ccccc2c1=O,n,n,n,n,n,n,n
CCCCc1ncc(CN2CCCC(C(=O)c3ccc(SC)cc3)C2)[nH]1 (configuration not stated),n,n,n,n,n,n,x
CC12CC[C@H]3[C@@H](CCC4(O)C[C@H](O)CCC34/C=N/NC(=O)c3ccccc3Cl)C1(O)CCC2C1=CC(=O)OC1 (some centres not stated),n,n,n,n,n,n,x
O=C(Nc1ccc(C(F)(F)F)cc1)c1cccn(Cc2ccc3c(c2)OC(F)(F)O3)c1=O,n,54,n,n,n,n,n
CC[C@]12CCN(CC3(O)CC3)[C@H](Cc3ccc(O)cc31)C2(C)C,n,x,x,x,x,x,x
Oc1cc(Cl)c(Cl)cc1Cl,n,x,x,x,x,x,x
COC(=O)C1=C(c2c(C)noc2C)C[C@@H]2CC[C@H]1N2C(=O)N1CCc2cc(OC)c(OC)cc2C1,x,n,n,n,n,n,x
COc1ccc(N2C(=O)/C(=C/c3ccc(C)o3)C(=O)NC2=S)c(OC)c1,n,n,n,n,n,n,x
O=C1CN(O)C(c2ccccc2)=c2cc(Br)ccc2=N1,n,n,n,n,n,n,x
CCCCN=C[C@]12CCC(O)CC1(O)CCC1[C@@H]2CC[C@]2(C)[C@H](C3C=CC(=O)O3)CCC12O (some centres not stated),n,94,n,n,n,n,79
COc1ccc(C[C@@H]2c3cc(O)c(OC)cc3CCN2C)cc1O,n,n,n,n,n,n,x
O=C(c1cccc(C(F)(F)F)c1)N1C[C@H]2C[C@@H](C1)c1cccc(=O)n1C2,n,n,n,n,n,n,x
CC/C=C/CC(=O)N[C@@H](c1ccccc1)[C@@H](O)C(=O)O[C@H]1C[C@@]2(O)[C@@H](OC(=O)c3ccccc3)C3[C@](C)(C(=O)[C@H](OC(C)=O)C(=C1C)C2(C)C)[C@@H](O)C[C@H]1OC[C@@]31OC(C)=O (some centres not stated),n,66,n,n,n,n,63
CCC(C)C(=O)N[C@@H](c1ccccc1)[C@@H](O)C(=O)O[C@H]1C[C@@]2(O)[C@@H](OC(=O)c3ccccc3)C3[C@](C)(C(=O)[C@H](OC(C)=O)C(=C1C)C2(C)C)[C@@H](O)C[C@H]1OC[C@@]31OC(C)=O (some centres not stated),n,72,n,n,n,n,68
C[C@]12CC[C@H]3[C@@H](CC[C@]4(O)C[C@@H](O)CC[C@]34C=O)[C@@]1(O)CC[C@@H]2C1=CC(=O)OC1,15,98,n,n,n,n,86
CC(=O)O[C@@]12CO[C@@H]1C[C@@H](O)[C@@]1(C)C(=O)[C@H](O)C3=C(C)[C@@H](OC(=O)[C@H](O)[C@@H](NC(=O)c4ccccc4)c4ccccc4)C[C@@](O)([C@@H](OC(=O)c4ccccc4)C12)C3(C)C (some centres not stated),n,65,n,n,n,n,65
SMILES,GalR3 antag,Jurkat NFkB inh,697 NFkB inh,NR2E3 ag-1,NR2E3 ag-2,Gli-Sufu block,Jurkat NFkB conf
Cc1ccc(-c2cc(-c3ccccc3)cc(-c3ccccc3)[n+]2-c2ccccc2)cc1,n,54,n,n,n,90,n
Cc1cc(N2CCNC[C@@H]2C)ccc1N1CCN[C@H](C)C1,n,x,x,x,x,x,x
COc1cc(C2c3cc4c(cc3CC3COC(=O)C32)OCO4)cc(OC)c1O (configuration not stated),n,x,x,n,x,n,x
COc1cccc(NP(=O)(Oc2ccccc2)Oc2ccccc2)c1,n,62,n,n,n,n,n
O=c1c2ccccc2nc(/C=C/c2ccc([N+](=O)[O-])o2)n1-c1ccc(O)cc1,n,91,n,n,x,75,67
COc1ccc(NC(=O)c2cn(CCC#N)nc2-c2ccccc2)cc1,n,n,n,n,n,n,x
CC1=CC(=C2C(=O)NC(=S)NC2=O)C=C(C(F)(F)F)N1Cc1ccccc1,n,70,n,n,n,n,n
CCCCn1nnnc1C(CCc1ccccc1)N1CCC2(CC1)C(=O)NCN2c1ccccc1 (configuration not stated),n,x,x,n,x,x,x
O=[N+]([O-])c1cccnc1N1CCCNCC1,n,n,n,n,n,n,x
Cc1ccsc1C(=O)C1CCCN(Cc2cnc(N3CCOCC3)s2)C1 (configuration not stated),n,n,n,n,n,n,x
